Experiment [1] relates to Amaranthus retroflexus. In words: Herbicidal activity against Amaranthus retroflexus assessed as inhibition of fresh plant weight at 750 g/ha using preemergence protocol measured after 24 days under green house conditions. The note with it: pre-emergence.
In experiment [2] the test system is Digitaria. Nature of the experiment: Herbicidal activity against Digitaria adscendens assessed as inhibition of fresh plant weight at 750 g/ha using preemergence protocol measured after 24 days under green house conditions. The note with it: in Digitaria adscendens, pre-emergence.
For experiment [3], the system named is Amaranthus retroflexus. Nature of the experiment: Herbicidal activity against Amaranthus retroflexus assessed as inhibition of fresh plant weight at 750 g/ha using postemergence protocol measured after 24 days under green house conditions. Particulars: post-emergence.
Experiment [4] deals with Echinochloa crus-galli. Nature of the experiment: Herbicidal activity against Echinochloa crus-galli (barnyard grass) assessed as inhibition of fresh plant weight at 750 g/ha using preemergence protocol measured after 24 days under green house conditions. Particulars: pre-emergence.
Experiment [5] relates to Digitaria. In words: Herbicidal activity against Digitaria adscendens assessed as inhibition of fresh plant weight at 750 g/ha using postemergence protocol measured after 24 days under green house conditions. Particulars: in Digitaria adscendens, post-emergence.
For experiment [6], the system named is Spirodela polyrhiza. In words: Inhibition of chlorophyll in Spirodela polyrhiza fronds at 10 ug/mL using light intensity of 45 uE/m2/s measured after 7 days. The note with it: 168 h. It is filed as functional. In short, it runs like this: (§1)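 Giant duckweed assay. Compound in DMF dropped onto filter paper, solvent evaporated 15 min, paper placed in flask with 15 mL fresh medium and shaken >10 min. 10 fronds inoculated per flask and grown 7 days at 23-26 °C, 16 h light/8 h dark, ca. 45 µE m^-2 s^-1. DMF plus medium served as control. Chl extracted in 96% ethanol overnight at 4 °C; OD read at 665 and 649 nm; content expressed as percent of control.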

In experiment [7] the test system is Echinochloa crus-galli. Nature of the experiment: Herbicidal activity against Echinochloa crus-galli (barnyard grass) assessed as inhibition of fresh plant weight at 750 g/ha using postemergence protocol measured after 24 days under green house conditions. Particulars: post-emergence.
The subject of experiment [8] is Brassica rapa subsp. oleifera. In words: Herbicidal activity against Brassica rapa subsp. oleifera assessed as inhibition of fresh plant weight at 750 g/ha using postemergence protocol measured after 24 days under green house conditions. Particulars: post-emergence.
Experiment [9] concerns Spirodela polyrhiza. In words: Inhibition of chlorophyll in Spirodela polyrhiza fronds at 1 ug/mL using light intensity of 45 uE/m2/s measured after 7 days. It is filed as functional. The note with it: 168 h. In short, it runs like this:
as §1

Experiment [10] concerns Brassica rapa subsp. oleifera. Nature of the experiment: Herbicidal activity against Brassica rapa subsp. oleifera assessed as inhibition of fresh plant weight at 750 g/ha using preemergence protocol measured after 24 days under green house conditions. Particulars: pre-emergence.

The values that follow come from ChEMBL document CHEMBL3046507, “Synthesis and herbicidal activities of novel 3-N-substituted amino-6-methyl-4-(3-trifluoromethylphenyl)pyridazine derivatives” (2008).

Regarding `Cc1cc(-c2cccc(C(F)(F)F)c2)c(NCc2ccc(Cl)cc2)nn1`, the inhibition at 750 g/ha in the experiment with Amaranthus retroflexus [1] was found to be 3%; in the experiment with Digitaria [2], 0%; with Amaranthus retroflexus [3] it was 44%; in the experiment with Echinochloa crus-galli [4], 9%; with Digitaria [5], 18%; in the experiment with Echinochloa crus-galli [7], 15%. Further, the inhibition at 750 g/ha in [8] stood at 27%; in experiment [10], 7%. The same compound had an inhibition at 10 µg/mL with Spirodela polyrhiza [6] of 85%. Also, testing at 1 µg/mL in the experiment with Spirodela polyrhiza [9] gave an inhibition of 25%.
`Cc1cc(-c2cccc(C(F)(F)F)c2)c(NCc2ccccc2Cl)nn1`: the inhibition at 750 g/ha in the experiment with Amaranthus retroflexus [1] came to 36%; in the experiment with Digitaria [2] it was 1%; in the experiment with Amaranthus retroflexus [3], 33%; in the experiment on Echinochloa crus-galli [4] it was 3%; in the experiment on Digitaria [5], 29%; with Echinochloa crus-galli [7], 26%. Further, the inhibition at 750 g/ha came to 34% in experiment [8] and 0% in experiment [10]. Moreover, in the experiment on Spirodela polyrhiza [6], at 10 µg/mL the inhibition was 90%. The compound further returned an inhibition at 1 µg/mL in the experiment on Spirodela polyrhiza [9] of 73%.
For `Cc1cc(-c2cccc(C(F)(F)F)c2)c(NC(C)c2ccccc2)nn1` (stereo not given), the inhibition at 750 g/ha in the experiment with Amaranthus retroflexus [1] stood at 10%; in the experiment on Digitaria [2], 12%; with Amaranthus retroflexus [3], 7%; with Echinochloa crus-galli [4] it was 10%; in the experiment on Digitaria [5], 54%; with Echinochloa crus-galli [7] it was 43%. In addition, the inhibition at 750 g/ha worked out at 0% in experiment [8] and 12% in experiment [10]. In the experiment on Spirodela polyrhiza [6], the inhibition at 10 µg/mL worked out at 63%. This compound displayed an inhibition at 1 µg/mL in the experiment on Spirodela polyrhiza [9] of 31%.
Take `Cc1cc(-c2cccc(C(F)(F)F)c2)c(NC(C)c2ccc(F)cc2)nn1` (stereo not given): the inhibition at 750 g/ha in the experiment with Amaranthus retroflexus [1] was found to be 1%; with Digitaria [2], 28%; in the experiment with Amaranthus retroflexus [3], 1%; in the experiment on Echinochloa crus-galli [4], 14%; in the experiment on Digitaria [5], 57%; in the experiment on Echinochloa crus-galli [7] it was 0%. Besides, the results for the inhibition at 750 g/ha in experiment [8] and in [10] were 0% and 13%, respectively. This compound had an inhibition at 10 µg/mL with Spirodela polyrhiza [6] of 79%. In the experiment on Spirodela polyrhiza [9], this compound displayed an inhibition at 1 µg/mL of 47%.
For the compound `Cc1cc(-c2cccc(C(F)(F)F)c2)c(NC(C)c2ccc(Cl)cc2)nn1` (stereo not given), the inhibition at 750 g/ha stood at 16% in the experiment on Amaranthus retroflexus [1]; 11% with Digitaria [2]; 17% with Amaranthus retroflexus [3]; 13% with Echinochloa crus-galli [4]; 67% in the experiment on Digitaria [5]; 27% with Echinochloa crus-galli [7]. Moreover, the inhibition at 750 g/ha in experiment [8] was 8%; in experiment [10], 2%. The inhibition at 10 µg/mL in the experiment on Spirodela polyrhiza [6] was 23%. For the same compound, in the experiment with Spirodela polyrhiza [9], 1 µg/mL produced 15% inhibition.
Regarding `Cc1cc(-c2cccc(C(F)(F)F)c2)c(NCCc2ccccc2)nn1`, the inhibition at 750 g/ha in the experiment on Amaranthus retroflexus [1] is 16%; in the experiment on Digitaria [2], 27%; with Amaranthus retroflexus [3], 30%; with Echinochloa crus-galli [4], 4%; with Digitaria [5] it was 11%; in the experiment on Echinochloa crus-galli [7], 13%. Besides, the inhibition at 750 g/ha in experiment [8] was determined as 45%; in [10], 0%. Besides, in the experiment with Spirodela polyrhiza [6], testing at 10 µg/mL gave an inhibition of 100%. For the same compound, the inhibition at 1 µg/mL in the experiment on Spirodela polyrhiza [9] worked out at 100%.
For `Cc1cc(-c2cccc(C(F)(F)F)c2)c(Nc2ccccc2C)nn1`, the inhibition at 750 g/ha in the experiment with Amaranthus retroflexus [1] worked out at 0%; with Digitaria [2], 11%; with Amaranthus retroflexus [3] it was 38%; in the experiment with Echinochloa crus-galli [4] it was 0%; in the experiment with Digitaria [5], 1%; in the experiment on Echinochloa crus-galli [7], 10%. Further, the inhibition at 750 g/ha in experiment [8] was 86%; in [10], 7%. This compound returned an inhibition at 10 µg/mL in the experiment on Spirodela polyrhiza [6] of 83%. Besides, 1 µg/mL produced 65% inhibition in the experiment with Spirodela polyrhiza [9].
In the case of `Cc1ccc(Nc2nnc(C)cc2-c2cccc(C(F)(F)F)c2)c(C)c1`, the inhibition at 750 g/ha in the experiment on Amaranthus retroflexus [1] is 0%; in the experiment with Digitaria [2], 7%; in the experiment with Amaranthus retroflexus [3], 0%; in the experiment on Echinochloa crus-galli [4], 0%; with Digitaria [5], 11%; with Echinochloa crus-galli [7], 25%. Moreover, the inhibition at 750 g/ha stood at 22% in experiment [8] and 10% in experiment [10]. The compound also displayed an inhibition at 10 µg/mL with Spirodela polyrhiza [6] of 72%. The same compound came in with an inhibition at 1 µg/mL in the experiment on Spirodela polyrhiza [9] of 69%.
For the compound `COc1ccccc1Nc1nnc(C)cc1-c1cccc(C(F)(F)F)c1`, the inhibition at 750 g/ha in the experiment on Amaranthus retroflexus [1] turned out to be 4%; in the experiment on Digitaria [2] it was 0%; in the experiment on Amaranthus retroflexus [3], 30%; with Echinochloa crus-galli [4], 0%; in the experiment on Digitaria [5] it was 0%; in the experiment on Echinochloa crus-galli [7], 11%. Further, the inhibition at 750 g/ha turned out to be 6% in experiment [8] and 9% in [10]. The compound further displayed an inhibition at 10 µg/mL with Spirodela polyrhiza [6] of 82%. In the experiment with Spirodela polyrhiza [9], this compound returned an inhibition at 1 µg/mL of 62%.
As to `COc1ccc(Nc2nnc(C)cc2-c2cccc(C(F)(F)F)c2)cc1`, the inhibition at 750 g/ha is 55% in the experiment on Amaranthus retroflexus [1]; 2% in the experiment on Digitaria [2]; 27% in the experiment with Amaranthus retroflexus [3]; 5% with Echinochloa crus-galli [4]; 89% in the experiment on Digitaria [5]; 28% in the experiment on Echinochloa crus-galli [7]. In addition, the inhibition at 750 g/ha was found to be 44% in experiment [8] and 13% in [10]. For the same compound, the inhibition at 10 µg/mL with Spirodela polyrhiza [6] amounted to 100%. For the same compound, at 1 µg/mL the inhibition in the experiment on Spirodela polyrhiza [9] was 100%.
`Cc1cc(-c2cccc(C(F)(F)F)c2)c(Nc2ccccc2Cl)nn1`: the inhibition at 750 g/ha stood at 10% with Amaranthus retroflexus [1]; 0% in the experiment with Digitaria [2]; 41% in the experiment with Amaranthus retroflexus [3]; 2% in the experiment with Echinochloa crus-galli [4]; 19% with Digitaria [5]; 24% with Echinochloa crus-galli [7]. Moreover, the values for the inhibition at 750 g/ha in experiment [8] and in experiment [10] were 93% and 9%, respectively. In the experiment on Spirodela polyrhiza [6], this compound registered an inhibition at 10 µg/mL of 100%. In the experiment with Spirodela polyrhiza [9], this compound gave an inhibition at 1 µg/mL of 82%.
Turning to `Cc1cc(-c2cccc(C(F)(F)F)c2)c(Nc2cccc(Cl)c2)nn1`, the inhibition at 750 g/ha in the experiment with Amaranthus retroflexus [1] came to 12%; with Digitaria [2] it was 0%; with Amaranthus retroflexus [3], 38%; with Echinochloa crus-galli [4], 0%; in the experiment on Digitaria [5], 5%; with Echinochloa crus-galli [7] it was 7%. Also, the results for the inhibition at 750 g/ha in [8] and in [10] were 63% and 3%, respectively. In the experiment with Spirodela polyrhiza [6], this compound displayed an inhibition at 10 µg/mL of 100%. Also, 1 µg/mL produced 100% inhibition with Spirodela polyrhiza [9].
Consider `Cc1cc(-c2cccc(C(F)(F)F)c2)c(Nc2cccc(Br)c2)nn1`, for which the inhibition at 750 g/ha worked out at 0% in the experiment with Amaranthus retroflexus [1]; 0% with Digitaria [2]; 30% in the experiment on Amaranthus retroflexus [3]; 0% in the experiment with Echinochloa crus-galli [4]; 0% in the experiment on Digitaria [5]; 0% in the experiment on Echinochloa crus-galli [7]. Moreover, the results for the inhibition at 750 g/ha in experiment [8] and in experiment [10] were 17% and 14%, respectively. In the experiment with Spirodela polyrhiza [6], this compound gave an inhibition at 10 µg/mL of 100%. Moreover, the inhibition at 1 µg/mL with Spirodela polyrhiza [9] was determined as 100%.
With `Cc1cc(-c2cccc(C(F)(F)F)c2)c(Nc2ccc(Br)cc2)nn1`, the inhibition at 750 g/ha in the experiment with Amaranthus retroflexus [1] was determined as 54%; with Digitaria [2] it was 14%; with Amaranthus retroflexus [3] it was 45%; in the experiment with Echinochloa crus-galli [4], 15%; in the experiment on Digitaria [5] it was 26%; with Echinochloa crus-galli [7], 13%. Moreover, the inhibition at 750 g/ha in experiment [8] was found to be 36%; in experiment [10], 26%. In the experiment on Spirodela polyrhiza [6], this compound had an inhibition at 10 µg/mL of 63%. This compound showed an inhibition at 1 µg/mL in the experiment with Spirodela polyrhiza [9] of 59%.
On to `Cc1cc(-c2cccc(C(F)(F)F)c2)c(Nc2ccc(OC(F)(F)F)cc2)nn1`, for which the inhibition at 750 g/ha with Amaranthus retroflexus [1] was 35%; in the experiment with Digitaria [2] it was 5%; in the experiment with Amaranthus retroflexus [3], 26%; with Echinochloa crus-galli [4], 0%; in the experiment on Digitaria [5], 35%; in the experiment on Echinochloa crus-galli [7] it was 21%. Further, the inhibition at 750 g/ha was 50% in [8] and 0% in experiment [10]. This compound gave an inhibition at 10 µg/mL in the experiment on Spirodela polyrhiza [6] of 83%. For the same compound, at 1 µg/mL the inhibition in the experiment with Spirodela polyrhiza [9] was 65%.
In the case of `Cc1cc(-c2cccc(C(F)(F)F)c2)c(NCc2ccccc2F)nn1`, the inhibition at 750 g/ha in the experiment on Amaranthus retroflexus [1] was 8%; in the experiment with Digitaria [2], 0%; in the experiment with Amaranthus retroflexus [3], 44%; with Echinochloa crus-galli [4] it was 0%; in the experiment on Digitaria [5], 24%; in the experiment on Echinochloa crus-galli [7], 10%. Further, the figures for the inhibition at 750 g/ha in experiment [8] and in [10] were 49% and 24%, respectively. Moreover, in the experiment with Spirodela polyrhiza [6], the inhibition at 10 µg/mL came out at 81%. Moreover, in the experiment on Spirodela polyrhiza [9], 1 µg/mL produced 77% inhibition.
